From ChEMBL document CHEMBL4393742, “Structure-activity analysis of peptidic Chlamydia HtrA inhibitors” (Bioorg Med Chem, 2019)
Active and inactive are the calls of the source. The calls are words filed in the database; no cut-off is given here. Square brackets hold non-standard residues; d marks the D form. Peptide text beside a SMILES is read from it. * marks the point of attachment. ξ: configuration not given here. Boc = CC(C)(C)OC(=O)*; ξV = CC(C)C(N)C(=O)O

Assays:
[1] = (§1) Inhibition of recombinant chlamydia trachomatis serovar L2 434/Bu/ATCC VR-902B HtrA expressed in Escherichia coli BL21(DE3) using MeOCoum-ENLHLPLPIIF-NH-DNP as fluorescent mimotope preincubated for 20 mins followed by mimotope addition in presence of fluorophore 7-methoxycoumarin-4-acetic acid by plate reader based fluorescence assay; parameters: species or system Chlamydia trachomatis 434/Bu
Chlamydia trachomatis [2] = assay: (§2) Antibacterial activity against Chlamydia trachomatis D/UW-3/Cx strain infected in mouse McCoy cells assessed as inclusion forming units at 100 uM treated 16 hrs post infection measured at 44 hrs post-infection by Evan's blue staining based-confocal microscopic analysis (reference value: 62 +/- 8.5 10^5U/mL); format: functional
[3] = tested on: Chlamydia trachomatis 434/Bu; assay: as §1, with “Potency index, ratio of JO146 IC50 to compound IC50 for inhibition” for “Inhibition”
Chlamydia pecorum [4] = assay: as §2, with “pecorum IPA ATCC VR629” for “trachomatis D/UW-3/Cx strain”, “342.55646” for “62”, “6.53872” for “8.5”; format: functional
[5] = Inhibition of bovine pancreas chymotrypsin using AAPF-pNA as substrate preincubated for 15 mins followed by substrate addition and measured every 15 secs for 5 mins; parameters: species or system Bos taurus
Method in brief: (§3)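 Enzyme and inhibitor (in DMSO) were preincubated at 37 °C for 15 min in 0.10 M Tris-HCl, pH 8.1, with 0.02 M CaCl₂. The pNA substrate was added to start the reaction. A405 was monitored every 15 s over 5 min at 37 °C. Runs were in triplicate, and inhibition was expressed as percent enzyme activity remaining.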

Trypsin = Trypsin (Homo sapiens, UniProt P07477+P07478+P35030); assay: Inhibition of human trypsin using Nalpha-benzoyl-DL-R-pNA as substrate preincubated for 15 mins followed by substrate addition and measured every 15 secs for 5 mins; format: protein assay; method in brief: as §3
Neutrophil elastase = target: T1, Neutrophil elastase (Homo sapiens, UniProt P08246); assay: Inhibition of human neutrophil elastase using AAPV-pNA as substrate preincubated for 15 mins followed by substrate addition and measured every 15 secs for 5 mins; method in brief: as §3
T1 sequence (P08246 whole entry): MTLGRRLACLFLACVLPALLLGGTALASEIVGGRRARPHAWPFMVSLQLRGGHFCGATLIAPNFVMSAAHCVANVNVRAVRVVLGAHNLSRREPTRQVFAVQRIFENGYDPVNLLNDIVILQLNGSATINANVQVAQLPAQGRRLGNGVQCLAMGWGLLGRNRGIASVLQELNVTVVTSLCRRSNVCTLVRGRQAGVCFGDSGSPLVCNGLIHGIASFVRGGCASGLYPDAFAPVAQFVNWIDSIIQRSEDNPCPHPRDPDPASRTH

[6] = Inhibition of chlamydia trachomatis HtrA using MCA-ENLHLPLPIIF-DNP as substrate by FRET or pNA assay
Method in brief: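 Recombinant CtHtrA at 0.5 mg/mL stock, preincubated with inhibitor in DMSO in 50 mM Tris/20 mM MgCl2, pH 7.0, for 20 min at 37 °C. Reaction started with quenched fluorescent peptide (methoxycoumarin fluorophore, DNP quencher; 1 mg/mL stock in 50% isopropanol). Fluorescence read immediately at ex 340/em 405 nm over 50 cycles.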

[7] = tested on: Chlamydia trachomatis 434/Bu; assay: as §1, with “Activation of recombinant” for “Inhibition of recombinant”, “fluorescent mimotope at <50 uM preincubated for” for “fluorescent mimotope preincubated for”
Chlamydia trachomatis [8] = assay: as §2, with “trachomatis D/UW-3/Cx infected in” for “trachomatis D/UW-3/Cx strain infected in”, “assessed as reduction in inclusion forming” for “assessed as inclusion forming”; format: functional
Chlamydia pecorum [9] = assay: Antibacterial activity against Chlamydia pecorum IPA ATCC VR629 infected in mouse McCoy cells assessed as reduction in inclusion forming units at 100 uM treated 16 hrs post infection measured at 44 hrs post-infection by Evan's blue staining based-confocal microscopic analysis (reference value: 342.55646 +/- 6.53872 10^5U/mL); format: functional

CCC(=O)C(=O)C(NC(=O)[C@@H]1CCCN1C(=O)[C@@H](NC(=O)OC(C)(C)C)C(C)C)C(C)C (mixture of isomers)
IC50 [1]: > 500 µM | Activity (Chlamydia trachomatis [2]): 57 ×10⁵ U/mL | Ratio IC50 [3]: inactive | Activity (Chlamydia pecorum [4]): 351 ×10⁵ U/mL | IC50 [5]: > 500 µM | IC50 (Trypsin): > 500 µM | IC50 (Neutrophil elastase): 4.71 µM

CC(C)C(NC(=O)[C@@H]1CCCN1C(=O)[C@@H](NC(=O)OC(C)(C)C)C(C)(C)C)P(=O)(Oc1ccccc1)Oc1ccccc1 (mixture of isomers)
IC50 [1]: 9.3 µM | Activity (Chlamydia trachomatis [2]): 0.01548 ×10⁵ U/mL | Ratio IC50 [3]: 33.3 | Activity (Chlamydia pecorum [4]): 0.03388 ×10⁵ U/mL | IC50 [5]: > 500 µM | IC50 (Trypsin): > 500 µM | IC50 (Neutrophil elastase): 0.68 µM

CC(C)C(NC(=O)[C@@H]1CCCN1C(=O)[C@@H](NC(=O)OC(C)(C)C)C(C)C)C(=O)N(C)C1CC1 (stereo not given in full)
IC50 [1]: > 500 µM | Activity (Chlamydia trachomatis [2]): 8.3844 ×10⁵ U/mL | Ratio IC50 [3]: inactive

CCCC(NC(=O)[C@@H]1CCCN1C(=O)[C@@H](NC(=O)OC(C)(C)C)C(C)C)C(=O)c1nccs1 (stereo not given in full)
IC50 [1]: > 500 µM | Ratio IC50 [3]: inactive | IC50 [5]: > 500 µM | IC50 (Trypsin): > 500 µM | IC50 (Neutrophil elastase): > 150 µM

CCC(C)C(NC(=O)[C@@H]1CCCN1C(=O)[C@@H](NC(=O)OC(C)(C)C)C(C)(C)C)P(=O)(Oc1ccccc1)Oc1ccccc1 (mixture of isomers)
IC50 [1]: > 500 µM | Activity (Chlamydia trachomatis [2]): 0.1099 ×10⁵ U/mL | Ratio IC50 [3]: inactive | Activity (Chlamydia pecorum [4]): 0.2042 ×10⁵ U/mL | IC50 [5]: 0.53 µM | IC50 (Trypsin): > 500 µM | IC50 (Neutrophil elastase): 2.35 µM

CC[C@H](C)[C@H](NC(=O)OC(C)(C)C)C(=O)N1CCC[C@H]1C(=O)NC(C(C)C)P(=O)(Oc1ccccc1)Oc1ccccc1 (mixture of isomers)
IC50 [1]: 25 µM | Activity (Chlamydia trachomatis [2]): 0.5089 ×10⁵ U/mL | Ratio IC50 [3]: 14.3 | Activity (Chlamydia pecorum [4]): 10.8851 ×10⁵ U/mL | IC50 [5]: > 500 µM | IC50 (Trypsin): > 500 µM | IC50 (Neutrophil elastase): 0.4 µM

CC(C)C(NC(=O)[C@@H]1CCCN1C(=O)[C@H](C)NC(=O)OC(C)(C)C)P(=O)(Oc1ccccc1)Oc1ccccc1 (stereo not given in full)
IC50 [6]: 47.2 µM

CCN(C)C(=O)C(NC(=O)[C@@H]1CCCN1C(=O)[C@@H](NC(=O)OC(C)(C)C)C(C)C)C(C)C (stereo not given in full)
IC50 [1]: > 500 µM | Activity (Chlamydia trachomatis [2]): 34.5497 ×10⁵ U/mL | Ratio IC50 [3]: inactive

C=CCN(C)C(=O)C(NC(=O)[C@@H]1CCCN1C(=O)[C@@H](NC(=O)OC(C)(C)C)C(C)C)C(C)C (stereo not given in full)
IC50 [1]: > 500 µM | Activity (Chlamydia trachomatis [2]): 36.2553 ×10⁵ U/mL | Ratio IC50 [3]: inactive

CC(C)C(NC(=O)[C@@H]1CCCN1C(=O)[C@@H](NC(=O)OC(C)(C)C)C(C)C)C(=O)C(N)=O (stereo not given in full)
IC50 [1]: > 500 µM | Activity (Chlamydia trachomatis [2]): 29.07 ×10⁵ U/mL | Ratio IC50 [3]: inactive

CCC(C)C(NC(=O)[C@@H]1CCCN1C(=O)[C@@H](NC(=O)OC(C)(C)C)[C@@H](C)CC)P(=O)(Oc1ccccc1)Oc1ccccc1 (mixture of isomers)
IC50 [1]: 86 µM | Activity (Chlamydia trachomatis [2]): 0.1134 ×10⁵ U/mL | Activity (Chlamydia pecorum [4]): 0.3958 ×10⁵ U/mL | IC50 [5]: 1.28 µM | IC50 (Trypsin): > 500 µM | IC50 (Neutrophil elastase): 0.84 µM

CC(C)C(NC(=O)[C@@H]1CCCN1C(=O)[C@@H](NC(=O)OC(C)(C)C)C(C)C)C(=O)N(C)C (stereo partly drawn) (Boc-Val-Pro-[ξV]-NMe2)
IC50 [1]: > 500 µM | Activity (Chlamydia trachomatis [2]): 30.9343 ×10⁵ U/mL | Ratio IC50 [3]: inactive

CCCC(NC(=O)[C@@H]1CCCN1C(=O)[C@@H](NC(=O)OC(C)(C)C)C(C)C)P(=O)(Oc1ccccc1)Oc1ccccc1 (mixture of isomers)
IC50 [1]: > 500 µM | Activity (Chlamydia trachomatis [2]): 1.49 ×10⁵ U/mL | Ratio IC50 [3]: inactive | Activity (Chlamydia pecorum [4]): 0.4583 ×10⁵ U/mL | IC50 [5]: > 500 µM | IC50 (Trypsin): > 500 µM | IC50 (Neutrophil elastase): 0.68 µM

CC(C)C(CO)NC(=O)[C@@H]1CCCN1C(=O)[C@@H](NC(=O)OC(C)(C)C)C(C)C (mixture of isomers)
IC50 [1]: > 500 µM | Activity (Chlamydia trachomatis [2]): 34.6007 ×10⁵ U/mL | Ratio IC50 [3]: inactive

CC(C)C(NC(=O)[C@@H]1CCCN1C(=O)[C@@H](NC(=O)OC(C)(C)C)C(C)C)B(O)O (stereo not given in full)
IC50 [1]: > 500 µM | Activity (Chlamydia trachomatis [2]): 0.09939 ×10⁵ U/mL | Activity [7]: Active | Activity (Chlamydia trachomatis [8]): 3 log10CFU

CC(C)C(NC(=O)[C@@H]1CCCN1C(=O)[C@@H](NC(=O)OC(C)(C)C)C(C)C)C(=O)c1nccs1 (mixture of isomers)
IC50 [1]: > 500 µM | Activity (Chlamydia trachomatis [2]): 33.1 ×10⁵ U/mL | Ratio IC50 [3]: inactive | Activity (Chlamydia pecorum [4]): 1.983 ×10⁵ U/mL

CC(=O)C(=O)C(NC(=O)[C@@H]1CCCN1C(=O)[C@@H](NC(=O)OC(C)(C)C)C(C)C)C(C)C (mixture of isomers)
IC50 [1]: > 500 µM | Activity (Chlamydia trachomatis [2]): 86 ×10⁵ U/mL | Ratio IC50 [3]: inactive | IC50 [5]: > 500 µM | IC50 (Trypsin): > 500 µM | IC50 (Neutrophil elastase): 1.35 µM

CCC(C)C(NC(=O)[C@@H]1CCCN1C(=O)[C@@H](NC(=O)OC(C)(C)C)C(C)C)P(=O)(Oc1ccccc1)Oc1ccccc1 (mixture of isomers)
IC50 [1]: 18.4 µM | Activity (Chlamydia trachomatis [2]): 0.09231 ×10⁵ U/mL | Ratio IC50 [3]: 20 | Activity (Chlamydia pecorum [4]): 43.9246 ×10⁵ U/mL | IC50 [5]: 38.5 µM | IC50 (Trypsin): > 500 µM | IC50 (Neutrophil elastase): 0.36 µM

CC(C)C(NC(=O)[C@@H]1CCCN1C(=O)[C@@H](NC(=O)OC(C)(C)C)C(C)C)C(=O)C(=O)C1CC1 (mixture of isomers)
IC50 [1]: > 500 µM | Activity (Chlamydia trachomatis [2]): 55.0347 ×10⁵ U/mL | Ratio IC50 [3]: inactive | IC50 [5]: > 500 µM | IC50 (Trypsin): > 500 µM

CCC(C)C(NC(=O)[C@@H]1CCCN1C(=O)[C@@H](NC(=O)OC(C)(C)C)C(C)(C)C)C(=O)c1nc2ccccc2s1 (mixture of isomers)
IC50 [1]: > 500 µM | Activity (Chlamydia trachomatis [2]): 2.829 ×10⁵ U/mL | Ratio IC50 [3]: inactive | Activity (Chlamydia pecorum [4]): 0.2193 ×10⁵ U/mL | IC50 [5]: > 500 µM | IC50 (Trypsin): > 500 µM | IC50 (Neutrophil elastase): 4.83 µM

CC(C)C(NC(=O)[C@@H]1CCCN1C(=O)[C@@H](NC(=O)OC(C)(C)C)C(C)C)C(=O)c1nc2ccccc2s1 (mixture of isomers)
IC50 [1]: 321 µM | Activity (Chlamydia pecorum [9]): 4 log10CFU | Activity (Chlamydia trachomatis [2]): 2.539 ×10⁵ U/mL | Ratio IC50 [3]: 1.06 | Activity (Chlamydia pecorum [4]): 0.04744 ×10⁵ U/mL | IC50 [5]: > 500 µM | IC50 (Trypsin): > 500 µM | IC50 (Neutrophil elastase): 2.6 µM

CCC[C@H](NC(=O)OC(C)(C)C)C(=O)N1CCC[C@H]1C(=O)NC(C(C)C)P(=O)(Oc1ccccc1)Oc1ccccc1 (mixture of isomers)
IC50 [1]: 56 µM | Activity (Chlamydia trachomatis [2]): 17.0963 ×10⁵ U/mL | Activity (Chlamydia pecorum [4]): 219.8 ×10⁵ U/mL | IC50 [5]: > 500 µM | IC50 (Trypsin): > 500 µM | IC50 (Neutrophil elastase): 0.45 µM

CC(C)C(NC(=O)[C@@H]1CCCN1C(=O)[C@@H](NC(=O)OC(C)(C)C)C(C)C)P(=O)(Oc1ccccc1)Oc1ccccc1 (stereo not given in full)
IC50 [1]: 13 to 351 µM | Activity (Chlamydia trachomatis [2]): 0.00434 ×10⁵ U/mL | IC50 [6]: 12.5 µM | IC50 [5]: > 500 µM | IC50 (Trypsin): > 500 µM | IC50 (Neutrophil elastase): 0.83 µM

CC(C)[C@H](NC(=O)OC(C)(C)C)C(=O)N1CCC[C@H]1C(=O)NC(C(C)(C)C)P(=O)(Oc1ccccc1)Oc1ccccc1 (mixture of isomers)
IC50 [1]: > 500 µM | Activity (Chlamydia trachomatis [2]): 0.217 ×10⁵ U/mL | Ratio IC50 [3]: inactive | Activity (Chlamydia pecorum [4]): 5.344 ×10⁵ U/mL | IC50 [5]: > 500 µM | IC50 (Trypsin): > 500 µM | IC50 (Neutrophil elastase): > 500 µM
